Reference: ChEMBL document CHEMBL1128699, “Inhibition of the EGF-stimulated cellular proliferation of ER 22 cells by hydroxybiphenyl derivatives” (J Med Chem, 1995)

How the values were obtained:
[1] = target: T1, Epidermal growth factor receptor (Homo sapiens, UniProt P00533); assay: In vitro inhibition of intrinsic tyrosine protein kinase activity of the Epidermal growth factor receptor using […]
How it was run: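 Enzyme source was ER 22 membranes purified on 32% sucrose. Reaction buffer: 20 mM Hepes pH 7.4, 1 mM MnCl2, 0.1 mg/mL BSA, 100 ng/mL EGF. Receptor was preincubated with EGF for 10 min at room temperature, then inhibitor was added. It was stopped with TCA; supernatant was spotted on phosphocellulose paper, washed in phosphoric acid and counted by scintillation.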

[2] = target: T1, Epidermal growth factor receptor; details: 5 uM
[3] = target: T1, Epidermal growth factor receptor; details: 10 uM
[4] = target: T1, Epidermal growth factor receptor; details: 1.25 uM
[5] = target: T1, Epidermal growth factor receptor; details: 10 uM; remark: listed apart in the source
[6] = target: T1, Epidermal growth factor receptor; details: 10 uM; remark: listed apart in the source
[7] = target: T1, Epidermal growth factor receptor; details: 10 uM; remark: listed apart in the source
[8] = target: T1, Epidermal growth factor receptor; details: 5 uM; remark: listed apart in the source
[9] = target: T1, Epidermal growth factor receptor; assay: Inhibition of Epidermal growth factor receptor activity against […] at 10 uM

T1 sequence (P00533 whole entry): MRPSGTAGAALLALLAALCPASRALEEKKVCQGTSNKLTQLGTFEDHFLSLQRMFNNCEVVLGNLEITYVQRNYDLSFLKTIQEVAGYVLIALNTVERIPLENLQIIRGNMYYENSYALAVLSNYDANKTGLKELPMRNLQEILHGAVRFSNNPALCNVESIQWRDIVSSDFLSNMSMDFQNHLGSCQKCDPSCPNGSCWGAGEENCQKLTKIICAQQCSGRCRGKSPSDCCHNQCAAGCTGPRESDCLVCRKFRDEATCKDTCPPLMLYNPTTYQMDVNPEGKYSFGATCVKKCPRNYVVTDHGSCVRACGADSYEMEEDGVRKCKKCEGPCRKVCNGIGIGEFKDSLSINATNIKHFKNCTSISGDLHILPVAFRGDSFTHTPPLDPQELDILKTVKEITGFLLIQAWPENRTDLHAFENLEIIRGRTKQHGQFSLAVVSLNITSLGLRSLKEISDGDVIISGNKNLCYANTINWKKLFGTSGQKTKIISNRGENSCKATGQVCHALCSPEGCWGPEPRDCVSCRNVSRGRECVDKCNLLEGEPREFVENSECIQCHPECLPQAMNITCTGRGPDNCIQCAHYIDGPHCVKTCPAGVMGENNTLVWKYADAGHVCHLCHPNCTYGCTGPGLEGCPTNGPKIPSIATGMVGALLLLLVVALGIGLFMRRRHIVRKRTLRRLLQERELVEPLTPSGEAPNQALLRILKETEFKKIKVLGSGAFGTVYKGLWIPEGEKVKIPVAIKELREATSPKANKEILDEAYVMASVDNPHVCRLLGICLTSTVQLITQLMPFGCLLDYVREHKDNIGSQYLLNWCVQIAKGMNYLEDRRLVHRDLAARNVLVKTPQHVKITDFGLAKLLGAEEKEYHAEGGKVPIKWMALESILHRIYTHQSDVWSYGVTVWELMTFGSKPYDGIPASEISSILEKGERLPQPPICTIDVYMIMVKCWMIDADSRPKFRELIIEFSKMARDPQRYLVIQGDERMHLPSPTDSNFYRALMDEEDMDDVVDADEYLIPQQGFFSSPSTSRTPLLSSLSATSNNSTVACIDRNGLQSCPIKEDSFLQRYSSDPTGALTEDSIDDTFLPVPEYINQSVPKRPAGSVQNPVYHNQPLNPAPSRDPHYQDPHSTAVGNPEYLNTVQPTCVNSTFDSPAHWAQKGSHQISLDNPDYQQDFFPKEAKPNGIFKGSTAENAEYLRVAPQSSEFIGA

## O=C(NCc1ccccc1)c1ccc(-c2ccc(-c3ccccc3)cc2O)cc1
[1]
  IC50: > 1 µM

## COCOc1cc(-c2ccccc2)ccc1-c1ccc(C(=O)OCC(C)CC(C)(C)C)cc1 (stereo not drawn)
[1]
  IC50: > 20 µM
[2]
  inhibition: 10%

## CC(COC(=O)c1ccc(-c2cccc(-c3ccccc3)c2O)cc1)CC(C)(C)C (stereo not drawn)
[3]
  inhibition: 11%

## COC(=O)c1ccc(-c2ccc(-c3ccccc3)cc2O)cc1
[1]
  IC50: 14 µM
[4]
  inhibition: 41%

## O=C(NCc1ccccc1)c1ccc(-c2cccc(-c3ccccc3)c2O)cc1
[1]
  IC50: > 5 µM

## CC(COC(=O)c1ccc(-c2ccc(-c3ccccc3)cc2O)cc1)CC(C)(C)C (stereo not drawn)
[2]
  inhibition: 27%
[3]
  inhibition: 3%

## COCOc1cc(C(C)(C)C)ccc1-c1ccc(C(=O)OCC(C)CC(C)(C)C)cc1 (stereo not drawn)
[1]
  IC50: > 50 µM

## COCOc1cc(-c2ccccc2)ccc1-c1ccc(C(=O)O)cc1
[3]
  inhibition: 8%

## COCOc1c(-c2ccccc2)cccc1-c1ccc(C(=O)OCC(C)CC(C)(C)C)cc1 (stereo not drawn)
[3]
  inhibition: 16%

## CC(COC(=O)c1ccc(-c2cc(O)cc(-c3ccccc3)c2)cc1)CC(C)(C)C (stereo not drawn)
[5]
  inhibition: 15%

## COC(=O)c1ccc(-c2cc(O)cc(C(C)(C)C)c2)cc1
[1]
  IC50: > 10 µM

## CC(COC(=O)c1ccc(-c2ccc(C(C)(C)C)cc2O)cc1)CC(C)(C)C (stereo not drawn)
[2]
  inhibition: 25%
[5]
  inhibition: 3%

## CC(C)(C)c1cc(O)cc(-c2ccc(C(=O)NCc3ccccc3)cc2)c1
[1]
  IC50: > 5 µM

## COC(=O)c1ccc(-c2ccc(C(C)(C)C)cc2O)cc1
[5]
  inhibition: 6%

## O=C(NCc1ccccc1)c1ccc(-c2cc(O)cc(-c3ccccc3)c2)cc1
[5]
  inhibition: 5%

## CC(COC(=O)c1ccc(-c2cc(O)cc(C(C)(C)C)c2)cc1)CC(C)(C)C (stereo not drawn)
[5]
  inhibition: 10%

## CC(C)(C)c1ccc(-c2ccc(C(=O)NCc3ccccc3)cc2)c(O)c1
[1]
  IC50: > 5 µM
[6]
  inhibition: 57%

## COCOc1cc(-c2ccccc2)ccc1-c1ccc(C(=O)NCc2ccccc2)cc1
[1]
  IC50: > 1 µM

## COC(=O)c1ccc(-c2cccc(-c3ccccc3)c2O)cc1
[1]
  IC50: > 20 µM

## CC(C)(C)c1cc(O)cc(-c2ccc(CO)cc2)c1
[1]
  IC50: > 10 µM
[7]
  inhibition: 21%

## COCOc1cc(C(C)(C)C)ccc1-c1ccc(C(=O)NCc2ccccc2)cc1
[1]
  IC50: > 5 µM
[8]
  inhibition: 47%

## CC(C)(C)c1ccc(-c2ccc(C(=O)O)cc2)c(O)c1
[1]
  IC50: > 10 µM

## COCOc1cc(C(C)(C)C)ccc1-c1ccc(C(=O)OC)cc1
[9]
  IC50: > 10 µM

## COCOc1cc(-c2ccccc2)ccc1-c1ccc(C(=O)OC)cc1
[3]
  inhibition: 2%

## O=C(O)c1ccc(-c2cc(O)cc(-c3ccccc3)c2)cc1
[5]
  inhibition: 9%

## CC(C)(C)c1cc(O)cc(-c2ccc(C(=O)O)cc2)c1
[1]
  IC50: > 50 µM
